Experimental data published in ChEMBL document CHEMBL1255525, “Fluorinated 2'-hydroxychalcones as garcinol analogs with enhanced antioxidant and anticancer activities” (Bioorg Med Chem Lett, 2010).

Legend:
[1] = Lipophilicity, log P of the compound; type: physicochemical; details: octanol/water
BT-20 = assay: Cytotoxicity against human estrogen receptor-deficient BT20 cells after 24 hrs by MTT assay; type: functional, cell-based; details: BT-20, 24 h
Summary of the method: (§1)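 Cells grown at 37 °C, 5% CO₂, with penicillin (50 U/ml), streptomycin and 10% fetal calf serum; lines STR-authenticated. 3 × 10³ cells seeded per well. Compounds in DMSO added 24 h after seeding. Eight replicate wells per treatment; experiments repeated at least three times. End-point: MTT 0.5 mg/ml, 2 h at 37 °C, then DMSO 30 min at room temperature; absorbance read.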

BXPC-3 = assay: Cytotoxicity against human BxPC3 cells expressing COX2 after 24 hrs by MTT assay; type: functional, cell-based; details: BXPC-3, 24 h; summary of the method: as §1
[2] = Antioxidant activity against superoxide dismutase like activity after 15 mins by NBT spectrometric assay; type: functional
Summary of the method: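 Superoxide-scavenging (SOD-like) activity by NBT method, run in triplicate. Mix of 2.1 ml 0.2 M Tris buffer and 1 ml NBT with test solution, held on ice 15 min. KO₂ (1.5 ml) then added with stirring. Absorbance at 560 nm read every 30 s over 5 min. Ascorbic acid as standard.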

logP [1]	IC50 [2]	Structure (SMILES)	IC50 (BT-20)	IC50 (BXPC-3)
2.03	13.7 µM	O=C(/C=C/c1ccc(O)c(O)c1O)c1ccccc1O	61.7 µM	213 µM
3.51	5.68 µM	O=C(/C=C/c1ccc(F)c(F)c1)c1ccccc1O	32.8 µM	26.7 µM
2.42	6.07 µM	O=C(/C=C/c1ccc(O)cc1O)c1ccccc1O	52.9 µM	68.6 µM
–	5.43 µM	O=C1O[C@H]([C@@H](O)CO)C(O)=C1O [ASCORBIC ACID]	–	–
3.2	–	O=C(/C=C/c1ccccc1)c1ccccc1 [CHALCONE]	–	–
2.42	9.23 µM	O=C(/C=C/c1ccc(O)c(O)c1)c1ccccc1O	63.9 µM	78.3 µM
3.67	7.31 µM	O=C(/C=C/c1ccc(F)c(F)c1F)c1ccccc1O	56.6 µM	34.7 µM
3.51	5.27 µM	O=C(/C=C/c1ccc(F)cc1F)c1ccccc1O	26.4 µM	18.7 µM
